Assay outcomes: PubChem, several laboratories
This is a sample that favours compounds with a hit; in the whole collection about 2.4% have one here.
T cruzi repl: blocks replication of Trypanosoma cruzi. T. cruzi beta-gal in NIH3T3, luminescence, 90 h. inhibition, % (concentration not given with the values). actives 1.4% (n = 300,000);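 active = mean inhibition across valid replicates above about 55%, limit read from the data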;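 note: signal also drops with host cell toxicity which is not excluded here; 0% = plate median of DMSO wells and 100% = zero luminescence signal; higher percent means less beta-gal luminescence so fewer parasites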
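compound dosing = single 50 nL compound addition per well in DMSO | material = NIH/3T3 host cells with β-galactosidase reporter T. cruzi | input = 5,000 host fibroblasts per well | timing = ≥90 h infection period, 3 h prior cell attachment | read-out basis = percent inhibition of parasite-derived β-gal signal | detection = GalScreen β-gal luminescence, detergent lysis, 60 min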
PP5 primary: PP5 (human) phosphatase inhibition | P53041 | purified PP5c, OMFP substrate fluorescence | inhibition, % at 6.7 µM | actives 0.18% (n = 320,000) | AID 1987;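 active = inhibition above the campaign's mean inhibition across all tested compounds plus 3 SD, cut at about 9.5% in these data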;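 note: 0% = DMSO only and 100% = 100 µM cantharidin control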
Fh CTSL1 inh: counter-screen for PFM18AAP inhibitors: inhibitors of F. hepatica cathepsin L1; actives 0.49% (n = 300,000); inhibition, % at 5.96 µM; recombinant F. hepatica cathepsin L1, Z-Leu-Arg-MCA fluorescence;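 active = inhibition above the mean of all tested compounds plus 3 SD, set per screening campaign, cut at about 17% in these data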;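 note: 0% = plate median of test compound wells and 100% = 1 µM Z-Phe-Ala-diazomethylketone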
JMJD2C inh: inhibitors of human GASC-1 (JMJD2C) demethylase; Q9H3R0; GST-JMJD2C(1-420) H3K9me3 demethylation, DELFIA europium; inhibition, % at 2.35 µM; actives 0.069% (n = 330,000); AID 2099;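 active = more than half of a compound's replicate wells show inhibition beyond 50%, single wells judged on their own value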;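 note: signal counts dimethyl H3K9 product captured on neutravidin plate; 0% = median of DMSO wells and 100% = 0.3 times that DMSO median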
Target sequence (Q9H3R0 1-420 limits assumed): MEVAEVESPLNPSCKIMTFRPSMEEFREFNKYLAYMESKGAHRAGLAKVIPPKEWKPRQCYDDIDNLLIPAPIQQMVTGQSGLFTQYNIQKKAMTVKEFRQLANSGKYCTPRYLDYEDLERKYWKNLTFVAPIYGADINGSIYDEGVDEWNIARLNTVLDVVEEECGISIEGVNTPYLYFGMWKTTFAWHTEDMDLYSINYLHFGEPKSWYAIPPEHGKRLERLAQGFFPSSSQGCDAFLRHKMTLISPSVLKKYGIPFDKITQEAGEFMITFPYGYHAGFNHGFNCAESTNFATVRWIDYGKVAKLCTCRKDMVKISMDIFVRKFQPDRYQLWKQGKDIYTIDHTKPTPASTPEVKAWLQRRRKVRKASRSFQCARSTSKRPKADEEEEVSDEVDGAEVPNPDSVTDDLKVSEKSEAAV
pCIP destab: compounds decreasing mouse p/CIP protein stability. actives 0.01% (n = 290,000). AID 1984. F442A p/CIP-EGFP cells, EGFP fluorescence, 16 h. decrease of EGFP signal, % at 10 µM. Q05BA5;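 active = EGFP signal decrease of at least 30% at 10 µM or well 3 SD below plate mean, unless failing retest; inactive = the rest, including hits failing retest or dose response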
Cardio protect: protects H9c2 cardiomyocytes from peroxide injury; protection from H2O2 cell death, % at 20 µM; AID 588492; actives 0.63% (n = 360,000); H2O2 injury protection, ATPLite, 2 h;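 active = compounds giving at least 50% protection of heart cells from peroxide-induced death in the single-dose screen, raw or plate-pattern-corrected value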;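 note: 0% = DMSO wells with peroxide and 100% = DMSO wells without peroxide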
The depositor's hits bear a star; . = no result given.

SMILES | T cruzi repl | PP5 primary | Fh CTSL1 inh | JMJD2C inh | pCIP destab | Cardio protect
Cc1oc2cc3oc(=O)c(CCC(=O)NCCCN4CCOCC4)c(C)c3cc2c1C | -12 | 4 | 2 | -4 | -22 | -8
C=C1SC(Nc2c(C)cccc2C)=NC12CCCCC2 | 64* | -3 | 4 | -40 | -13 | -9
COc1cccc(-c2nn(-c3ccccc3)cc2C(=O)n2nnc3ccccc32)c1 | -11 | 0 | -3 | 2 | 0 | -3
Cc1ccc2c(c1)cc(CN(Cc1cccnc1)C(=O)c1ccccc1)c1nnnn12 | 21 | -4 | 0 | -10 | 7 | 13
Cn1c(=O)n(CCc2ccccc2)c(=O)c2c1nc1n2CCCN1Cc1ccccc1 | 13 | 2 | 3 | -42 | 4 | 116*
CCOC(=O)c1cc(C)n(CCc2ccccc2)c1C | 5 | 2 | -1 | 0 | -15 | -5
COc1ccc(OC)c(CN2CCN(C(=O)[C@@H](NC(=O)c3cccc(C)c3)C(C)C)CC2)c1 | . | 1 | . | -2 | . | 16
O=[N+]([O-])c1ccc(S(=O)(=O)Nc2ccc(-c3csc(-c4ccccc4)n3)cc2)cc1 | 66* | 8 | 3 | 2 | -9 | .
O=c1[nH]c(=O)c2cc([N+](=O)[O-])cc([N+](=O)[O-])c2[nH]1 | 72* | -2 | 2 | 10 | 13 | -2
N/C(CSc1nc(-c2ccccc2)c(-c2ccccc2)o1)=N\O | 10 | 1 | -3 | 24 | -5 | 6
Cc1ccc(C(c2c(NC(=O)c3ccco3)sc(C)c2C)N2CCOCC2)cc1 (stereo not drawn) | . | . | . | . | . | -17
Cc1cc(C)cc(OCC(=O)Nc2cccc(-c3nc4ncccc4o3)c2)c1 | 0 | 1 | 5 | -12 | -11 | 102*
O=C(CN1C(=O)COc2ccccc21)N(Cc1ccccc1)Cc1ccccn1 | 2 | -2 | -1 | -4 | 5 | 11
O=C1C=C(N(CCO)Cc2ccccc2)c2ccccc2C1=O | 78* | . | . | -11 | 13 | -21
COc1ccc(S(=O)(=O)N2CCCCC2)cc1-n1cnnn1 | -2 | 3 | -3 | 2 | 4 | 1
COc1ccccc1NS(=O)(=O)c1cc(NC(=O)c2cccs2)ccc1N1CCCCC1 | 59* | 4 | 4 | -3 | -19 | -4
C=CSc1sc(Cl)c(N2CCOCC2)c1[N+](=O)[O-] | -12 | 2 | 1 | -13 | -10 | -2
CC(=O)Nc1ccc(S(=O)(=O)N2CCN(c3nc4ccccc4n3CC(C)C)CC2)cc1 | 0 | . | . | 3 | 12 | 0
CN(C)CCCOc1ccc(Cl)cc1Br | 68* | 0 | 1 | 5 | -7 | -2
Cc1ccc(-n2c(-c3ccc(Br)cc3)c[n+]3c2CCc2ccc4cccnc4c2-3)cc1 | 60* | 2 | 3 | -4 | -15 | -19
CCOC(=O)C1(CCOc2ccccc2)CCN(Cc2cccc3c2OCO3)CC1 | 65* | 1 | -2 | 84 | -4 | -19
Cc1ccccc1-n1ncc2c1CC(C)(C)CC2NC(=O)c1cn[nH]c1C (stereo not drawn) | -5 | 1 | -1 | -8 | 1 | -1
CCOC(=O)C1CCN(c2cc3c(cc2NC(=O)c2ccc(OC)c(OC)c2)n(C)c(=O)n3C)CC1 | 40 | 1 | 0 | -5 | -2 | 54*
CC(C)Nc1nc(NC(C)C)nc(N(C#N)C(C)C(=O)N(C)C)n1 (stereo not drawn) | 6 | . | . | -20 | 0 | .
CN(C)CCCN(C(=O)c1ccc([N+](=O)[O-])s1)c1nc2cc3c(cc2s1)OCCO3 | 33 | 2 | 6 | -6 | -8 | -19
CC1CC(=O)C(C(C2=C(O)CC(C)CC2=O)c2ccccc2)=C(O)C1 (stereo not drawn) | . | . | . | . | . | -1
O=C1COc2ccc(C(=O)COC(=O)CNC(=O)C3CCCCC3)cc2N1 | -8 | 2 | 31* | 8 | 12 | -9
COc1ccc(C)cc1NC(=O)C1CCCN(S(=O)(=O)c2ccc3c(c2)CCCN3C(C)=O)C1 (stereo not drawn) | 1 | -1 | 0 | 27 | 0 | -2
COc1cccc(-c2cc3nc4c(c(NCC(C)(C)CN(C)C)n3n2)CCCC4)c1 | 61* | 3 | -1 | -13 | -8 | -26
COc1cccc(Nc2nc(-c3sc(NC(=O)c4ccco4)nc3C)cs2)c1 | 0 | 3 | 0 | 12 | 0 | 50*
